In BindingDB's records for doi:10.1016/j.bmc.2008.08.048 (National Institute of Diabetes and Digestive and Kidney …, 2008):

Target: Transient receptor potential cation channel subfamily V member 1 (Rattus norvegicus, UniProt O35433)
Assay: Agonist-enhancing activity at TRPV1 receptor in E15 rat primary dorsal root ganglion cells assessed as capsaicin-induced 45Ca2+ influx by microplate liquid scintillation counter
Outline: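 E15 rat DRG cultures grown 5–6 days at 35°C. Uptake with capsaicin ~0.5 µM, 10 min at 20°C, 0.5 µCi/well 45Ca2+ in Tris-HBSS pH 7.5. Compound up to 50 µM, 0.2% DMSO, from 25 mM stocks. Counts normalized to in-plate capsaicin-only wells (100%, 4 wells). Variable-slope sigmoid fit gave EC50, Hill slope and ΔEmax.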

Transient receptor potential cation channel subfamily V member 1, sequence (O35433 whole entry): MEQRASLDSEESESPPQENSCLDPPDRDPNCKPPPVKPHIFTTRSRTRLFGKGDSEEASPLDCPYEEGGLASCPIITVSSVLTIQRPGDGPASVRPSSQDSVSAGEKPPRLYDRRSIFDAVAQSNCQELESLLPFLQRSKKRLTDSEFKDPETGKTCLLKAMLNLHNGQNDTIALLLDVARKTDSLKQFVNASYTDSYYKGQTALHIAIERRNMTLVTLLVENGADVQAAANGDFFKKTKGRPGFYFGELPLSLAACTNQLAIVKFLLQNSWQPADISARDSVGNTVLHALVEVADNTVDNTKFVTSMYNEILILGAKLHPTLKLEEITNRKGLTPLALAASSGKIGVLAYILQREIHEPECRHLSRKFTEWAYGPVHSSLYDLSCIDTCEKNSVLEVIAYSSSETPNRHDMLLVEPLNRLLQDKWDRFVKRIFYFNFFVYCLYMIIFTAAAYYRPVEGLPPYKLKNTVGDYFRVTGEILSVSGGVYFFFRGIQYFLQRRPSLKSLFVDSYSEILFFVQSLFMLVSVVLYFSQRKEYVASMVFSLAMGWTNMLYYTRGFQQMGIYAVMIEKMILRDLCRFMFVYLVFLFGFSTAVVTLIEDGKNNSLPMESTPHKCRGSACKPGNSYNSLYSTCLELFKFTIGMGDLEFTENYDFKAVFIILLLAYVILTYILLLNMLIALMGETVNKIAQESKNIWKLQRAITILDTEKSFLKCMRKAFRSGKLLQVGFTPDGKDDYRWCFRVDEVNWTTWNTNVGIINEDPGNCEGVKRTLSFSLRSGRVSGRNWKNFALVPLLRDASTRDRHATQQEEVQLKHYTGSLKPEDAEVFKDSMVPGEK

EC50: 17 µM
Structure (SMILES): CCOC(=O)C1=C(c2cccc(Cl)c2)N=C(C)C(C(=O)OCC)C1CC (single isomer, unassigned; (+)) [3,5-diethyl-2-methyl-4-ethyl-6-(3-chlorophenyl)-1,4-(+)-dihydropyridine-3,5-dicarboxylate]
